For this data set, the system named is MS2 coat protein. In words: apparent Kd, MS2 coat protein; higher = weaker binding; RNA-MaP array; FMN 200 µM where present. The method, boiled down: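 Each design was made on Illumina sequencing-chip clusters by stalled E. coli RNA polymerase and titrated with SNAP-549-labelled MS2 coat protein from 0.7 or 1.5 nM, doubling to 3 µM, in the absence and then the presence of constant ligand. The buffer was 100 mM Tris-HCl pH 7.5, 80 mM KCl, 4 mM MgCl2, BSA, DTT, yeast tRNA and Tween-20. The apparent Kd is the median of filtered per-cluster fits of binding curves, with green signal normalised to red-channel RNA signal and control-cluster median Fmax.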

Where [1] appears, read: designed as: OFF switch for flavin mononucleotide, no ligand.
Setting [2] is: ligand present: flavin mononucleotide, designed as: OFF switch for flavin mononucleotide.
Where [3] appears, read: designed as: ON switch for flavin mononucleotide, no ligand.
Where [4] appears, read: ligand present: flavin mononucleotide, designed as: ON switch for flavin mononucleotide.

These results are taken from the EternaBench riboswitch data.

As to “ACGUAUCGUGUAGGAUAUGACACAGGAAACUGGUCAGAAGGACAUGAGGAUCACCCAUGUAGAGUAUGUUAGGAUGACGUAUGC”, the apparent Kd (usually the concentration giving half-maximal binding under the conditions of the assay) is 0.043 µM under setting [1] and 0.261 µM under setting [2].
On the same counts, the results for “CUUUAGUGAGGAUAUGUGGCUUCGAUCGUGAGAUCGAGGCUACAGAAGGCACAUGAGGAUCACCCAUGUUCCUU” are 0.0145 µM and 0.0329 µM.
On to “AGGAGAAAUGUAGGAUAUGGGCGUAUAUAUGGGCAAAGCGCAUAUAUACGCCCAGAAGGACAUGAGGAUCACCCAUGUUUCCCU”, for which the “apparent Kd” value was 0.0126 µM under setting [1] and 0.0129 µM under setting [2].
Regarding “GACCCAAAUGAGAAGGUGUGUAUAAAUUAUAUACAAGGAUAUCGGUCGAGCGUGUUGACAUGAGGAUCACCCAUGUUGUGGGUU”, the “apparent Kd” value is, setting by setting: under setting [3], 0.0571 µM; under setting [4], 0.0257 µM.
On to “UAAACAUGAGGAUCACCCAUGUAAAGAUCGGUAGUAGAGAGUGAGGAUAUACUAAAUUUAAUGGAGUAGAAGGCACUGGGUUCU”, for which the “apparent Kd” value by setting is: under setting [3], 0.0448 µM; under setting [4], 0.0309 µM.
For the sequence “AAAGUGUAAGGAUAUGCUGCUCGUCACUUGCGUGAUGAGUAGCAGAAGGUACAUGAGGAUCACCCAUGUAAAAA”, the “apparent Kd” value by setting is: under setting [1], 0.0288 µM; under setting [2], 0.0383 µM.
As for “UGUCAUAAAUAGAAGGGUAGUUGGGUUUUACAUGAGGAUCACCCAUGUAUUAUAGGAUAUGUGUAAAGUUAUUAUUAAAGUAAA”, the “apparent Kd” value amounted to 0.0392 µM under setting [1] and 0.0345 µM under setting [2].
For the sequence “AUUUUACAUGAGGAUCACCCAUGUUUUGGCGGGUCAGGAUAUAGAUCGGAUGAGUUCUGUCUAGAAGGGACAUGUA”, the “apparent Kd” value amounted to 0.0775 µM under setting [3] and 0.0716 µM under setting [4].
With “UUGGUUGUCGUAGGAUAUGUAGGAUAUUCCUACAUGAGGAUCACCCAUGUUCGCAUGGAAGAAGGACAGAAUGACGAUGACCAG”, the “apparent Kd” value by setting is: under setting [3], 1.11 µM; under setting [4], 0.0271 µM.
On the same counts, the results for “GUUAAGAACUAAGGAUAUUGAAUACAUAUGUUUAACAUGAGGAUCACCCAUGUGGGUUGCGGUAUCGAGAAGGUAGAAUAAUAG” are 0.115 µM and 0.113 µM.
Consider “CGUGCAAGUGUAGGAUAUGGUUAUCUAUGUCUAGUUACUAGACAUAGAUAACCAGAAGGACAUGAGGAUCACCCAUGUAGCACG”, for which the “apparent Kd” value was found to be 0.0075 µM under setting [1] and 0.0176 µM under setting [2].
For “CAGCGAUAGCUGAACAAUCUAUCUGAGGAUAUCAUGAAUAAACAUGAGGAUCACCCAUGUAAAUAUGAGAAGGCAGAUAGAUUG”, the “apparent Kd” value under setting [3] was 0.00482 µM and the “apparent Kd” value under setting [4] was 0.00478 µM.
On the same counts, the results for “UUUUUACUUGUAGGAUAUGGAGACAUGAGGAUCACCCAUGUAUGAUAAGCUAAAUUAUGCUGUGGCCAGAAGGAUAUUAUUCUU” are 0.0482 µM and 0.0537 µM.
On to “GUUGCUAUCGGAGGAUAUUCAUACCGGAAACGGACAUGAGGAUCACCCAUGUCGCGAAAGCGUUGGGAGAAGGCCGAUAGCAAC”, for which the “apparent Kd” value reads like this: under setting [3], 0.248 µM; under setting [4], 0.0214 µM.
For the sequence “AGUCGGAGCAGAGGAUAUACAUGAGGAUCACCCAUGUAAUAAAGUGAAGACUGGAAACAGUCAAUGUAGAAGGCUGCUCCGACA”, the “apparent Kd” value under setting [1] turned out to be 0.0272 µM and the “apparent Kd” value under setting [2] stood at 0.21 µM.
As for “AGCUACGUUUCGUAGCAGCUAGGUGAGGAUAUCCUUUACAUGAGGAUCACCCAUGUAUAGCCAUGGGAGAAGGCGCCUAGAAAG”, the “apparent Kd” value came out at 0.181 µM under setting [3] and 0.0169 µM under setting [4].
Consider “CUCGUGUCAGGAUAUGGAAGGCCGUUUGAUUAACGAGGGUACUAGAAGGGACAUGAGGAUCACCCAUGUAAAAA”, for which the “apparent Kd” value runs as follows: under setting [1], 0.0377 µM; under setting [2], 0.0576 µM.
With “GGUUGGUAUUACAACGGCCUGAGGGAGGAUAUACAAGGCCGGCGUCGCACAUGAGGAUCACCCAUGUAGAAGGCCCAAGGCCUG”, the “apparent Kd” value turned out to be 0.00697 µM under setting [1] and 0.012 µM under setting [2].
On the same counts, the results for “UCGGCGCGAGGAUAUACGUUUGCGCGUUUUCGUUUUUGCGUACAUGAGGAUCACCCAUGUAGAAGGCGCGCCGC” are 0.0128 µM and 0.018 µM.
For “UGACCCUGGAUGAGUGUUUAGACAUGAGGAUCACCCAUGUCUGAGGAUAUGCGGCAUCAAUAACAGCAGAAGGCAGACUUGGGU”, the “apparent Kd” value under setting [1] amounted to 0.133 µM and the “apparent Kd” value under setting [2] worked out at 0.0412 µM.
For “CUUCUGUCAGGAUAUGCGAAUCACCACUGGGUCAGCGGUGAGCAGAAGGGACAUGAGGAUCACCCAUGUAAAGU”, the “apparent Kd” value reads like this: under setting [1], 0.0405 µM; under setting [2], 0.171 µM.
“AAACACGGACAUGAGGAUCACCCAUGUGGCGAAAGCCUUGGGAGAAGGCCGAUUGCAAAGCAAUCGGAGGAUAUUCGUACCGUG”: the “apparent Kd” value was found to be 0.237 µM under setting [3] and 0.0138 µM under setting [4].
With “AGGAGGUGAGGAUAUGCUGCUCGUCACUUGCGUGAUGAGUAGCAGAAGGCACAUGAGGAUCACCCAUGUAAAGA”, the “apparent Kd” value reads like this: under setting [1], 0.117 µM; under setting [2], 0.105 µM.
On to “ACUUUACAUGAGGAUCACCCAUGUUUUGGUGGAUCAGGAUAUAAAUUGAAUGAGUUUUAGUUAGAAGGGAUAUUUA”, for which the “apparent Kd” value is, setting by setting: under setting [3], 0.0898 µM; under setting [4], 0.099 µM.
